# What was measured:
# protease XIV = test: Enzymatic degradation of Aβ fibrils by protease XIV; type: in vitro ADME; settings: protease XIV 100 μg/mL, 24 h, 0.1 M phosphate buffer pH 7.4, 37°C; MALDI-TOF
# In short: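 Fibrils from 100 μM Aβ(1-42) were aged 2 days at 37°C, then digested with the enzyme. Products (about 1 μg/mL peptide) were mixed with saturated sinapic acid in ACN/0.1% TFA (1:2) and run by MALDI-TOF over 20–5000 Da. Enzyme alone served as control. Cleavage patterns were inferred from substrate specificity (C-terminal to aromatic and basic residues) and fragment masses.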
# neprilysin (NEP) = neprilysin (NEP) (Homo sapiens, UniProt P08473); test: Enzymatic degradation of Aβ fibrils by neprilysin; type: in vitro ADME; settings: NEP 50 μg/mL, 48 h, 0.1 M phosphate buffer pH 7.4, 37°C; AFM
# neprilysin (NEP), sequence (P08473 whole entry, species assumed): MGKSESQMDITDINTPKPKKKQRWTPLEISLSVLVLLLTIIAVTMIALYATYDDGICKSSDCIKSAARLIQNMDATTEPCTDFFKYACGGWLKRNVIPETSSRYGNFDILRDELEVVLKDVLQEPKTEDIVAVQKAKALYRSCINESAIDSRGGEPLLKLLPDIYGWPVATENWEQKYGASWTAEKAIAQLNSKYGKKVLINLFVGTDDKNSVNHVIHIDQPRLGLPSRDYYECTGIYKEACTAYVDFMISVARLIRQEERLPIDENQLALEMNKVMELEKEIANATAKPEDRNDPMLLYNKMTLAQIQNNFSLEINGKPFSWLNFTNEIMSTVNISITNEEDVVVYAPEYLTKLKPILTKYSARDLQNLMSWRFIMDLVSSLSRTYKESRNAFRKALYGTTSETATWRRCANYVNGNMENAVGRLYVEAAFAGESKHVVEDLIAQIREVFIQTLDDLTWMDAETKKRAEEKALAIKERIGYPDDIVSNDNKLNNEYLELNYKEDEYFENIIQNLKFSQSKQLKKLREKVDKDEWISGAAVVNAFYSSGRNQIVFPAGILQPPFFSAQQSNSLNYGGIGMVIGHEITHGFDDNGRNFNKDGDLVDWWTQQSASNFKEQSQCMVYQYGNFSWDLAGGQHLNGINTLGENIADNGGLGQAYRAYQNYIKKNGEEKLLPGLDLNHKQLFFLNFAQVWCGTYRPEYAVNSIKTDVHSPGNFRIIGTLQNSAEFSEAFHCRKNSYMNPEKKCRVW
# In short: (§1)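 Fibrils were made from Aβ(1-42): 5 mM in DMSO, sonicated 10 min at 37°C, diluted to 100 μM in 10 mM HCl, sonicated 30 min, filtered through 10,000 MWCO, then held 2 days at 37°C. After enzyme treatment, fibrils on gold-coated substrates were imaged by tapping-mode AFM in air with a 3 N/m silicon cantilever. Tip-convolution calibration gave true dimensions.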
# [1] = target: insulin degrading enzyme (IDE) (Homo sapiens, UniProt P14735); test: Enzymatic degradation of Aβ fibrils by insulin degrading enzyme; type: in vitro ADME; settings: IDE 50 μg/mL, 48 h, 0.1 M phosphate buffer pH 7.4, 37°C; AFM
# In short: as §1
# [2] = Circular dichroism, secondary structure content; type: physicochemical; settings: CD at 37°C, filtered (10K MWCO) samples
# In short: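 Microfibrils were measured by CD at 37°C before and after enzymatic degradation (24 or 48 h). Spectra were taken at 12 nm·sec−1 and 1 nm resolution, with 4 scans averaged. Enzyme-only solutions were subtracted. Data were expressed as molar residue ellipticity using 42 residues and 0.3 mM peptide. Secondary-structure content was estimated by a published method.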
# [3] = MFTIR, secondary structure of microfibrils in air; type: physicochemical; settings: amide I region deconvoluted
# In short: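 Aβ(1-42) fibrils, formed by incubating 100 μM peptide in dilute HCl for 2 days at 37°C, were deposited on gold-coated substrates. Infrared microscopy was done in reflection mode at 4 cm−1 resolution with a liquid-nitrogen-cooled MCT detector.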
substance,measurement,setting,value
"Aβ microfibrils: Fibrils of purchased Aβ(1-42) peptide, incubated in DMSO/10 mM HCl at 37°C for 2 days",full-length Aβ(1-42) after degradation by protease XIV,protease XIV,no full-length Aβ(1-42) peptides
same,degradation on exposure to NEP,neprilysin (NEP),almost no significant degradation
same,degradation on exposure to IDE,[1],almost no significant degradation
same,"beta-strand structures, filtered samples",[2],18±3%
same,alpha-helix and random coil content,[3],12±2%
same,beta-sheet content,[3],71±8%
same,turns content,[3],17±5%
